Screening results deposited in PubChem BioAssay by Broad Institute.
The list is not random: actives were taken first. Their share in the collection is about 1.5%.
MLL AF4-AF9 inh: blocks AF4 peptide binding to human AF9; P42568; AlphaScreen, biotin-AF4 peptide binding to FLAG-AF9; inhibition, % at 10 µM; hit rate 0.47% among 350,000; AID 651704;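 active means every replicate reaching a set inhibition limit, whatever the replicate mean, cut at about 25% in these data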
ERAP1 inh: ERAP1 (human) enzyme inhibition; Q9NZ08; recombinant ERAP1, Leu-AMC fluorescence, 60 min; inhibition, % at 10.7 µM; hit rate 0.15% among 340,000; AID 652197;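 active means mean replicate inhibition of at least 30%, or all replicates individually reaching that 30% level; inactive means mean below 30% and not every replicate reaching it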
GSIS activator: GLuc luminescence reporter in INS-1E cells, primary screen for activators of glucose-dependent secretion of insulin; INS-1E GLuc reporter insulin secretion, 2-3 h; activation, % at 16.6 µM; hit rate 0.61% among 370,000; AID 743287;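 active means lowest replicate activation of at least 40%, so every replicate reaches that level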
S100A4 inh HTS: S100A4-myosin IIA interaction inhibition | AID 652163 | P26447 | hit rate 0.14% among 360,000 | inhibition, % at 10.7 µM | S100A4/TAMRA-MyoIIA peptide fluorescence polarization;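 active means mean inhibition of at least 70% across replicates, with every replicate also reaching that level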
Target sequence (P26447 whole entry, looked up): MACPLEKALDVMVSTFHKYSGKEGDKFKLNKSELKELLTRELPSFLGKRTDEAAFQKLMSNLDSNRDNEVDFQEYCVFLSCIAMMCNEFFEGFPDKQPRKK
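Test system – S100A4 monomer (human) · Compound – single-point compound testing · Schedule – 5 min incubation before reading · Probe or stimulus – TAMRA-labelled myosin IIA heavy-chain peptide probe, 5 nM · Benchmarks – neutral control DMSO, positive control TFP · Medium – Calcium-containing HEPES buffer, pH 7.2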
RAD52 anneal inh: blocks human RAD52 DNA annealing; P43351; recombinant RAD52 DNA annealing, FRET fluorescence; hit rate 0.46% among 360,000; AID 651710; inhibition, % at 18.7 µM;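 active means every replicate showing at least 50% inhibition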
Target sequence (P43351 whole entry, looked up): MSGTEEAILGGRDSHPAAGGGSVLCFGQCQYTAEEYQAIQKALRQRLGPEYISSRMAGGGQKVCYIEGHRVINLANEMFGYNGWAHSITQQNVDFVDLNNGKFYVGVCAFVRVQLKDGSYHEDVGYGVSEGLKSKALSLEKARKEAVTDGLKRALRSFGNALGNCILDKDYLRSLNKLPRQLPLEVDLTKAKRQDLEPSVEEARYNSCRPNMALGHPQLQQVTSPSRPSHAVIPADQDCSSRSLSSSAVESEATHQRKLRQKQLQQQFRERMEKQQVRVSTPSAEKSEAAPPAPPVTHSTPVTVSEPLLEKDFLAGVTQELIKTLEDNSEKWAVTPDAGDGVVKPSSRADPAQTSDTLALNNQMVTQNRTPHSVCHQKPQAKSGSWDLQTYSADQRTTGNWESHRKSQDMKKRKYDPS
RAD52 DNA ctr: DNA binding artifact in RAD52 counter-screen; shares compounds with RAD52 anneal inh; Salmon sperm DNA/acridine orange FP displacement; AC50, µM; hit rate 8% among 1,000;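 active means fitted half-maximal concentration for signal loss at or below twice the highest dose tested, in every separate run, actives reach about 64 µM in these data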
Each line names hits and unclear results; the compound was inactive in the other large screens (follow-up assays come after a bar, where shown); ! = not confirmed by another sample.

Cc1ccc2nc(N(CCCN(C)C)C(=O)CN3C(=O)c4ccccc4C3=O)sc2c1	RAD52 anneal inh 62 (no result: ERAP1 inh) | RAD52 DNA ctr inactive
c1cc2c3c(cccc3c1)NC1(CCCC1)N2	none
C/C(=N\NC(=O)Nc1ccccc1)c1ccccc1	RAD52 anneal inh 100 | RAD52 DNA ctr inactive
CC(=O)Nc1cccc2c1O[C@H](CN(C)C(=O)NC(C)C)[C@H](C)CN(C)C2=O	none (no result: MLL AF4-AF9 inh, ERAP1 inh, S100A4 inh HTS, RAD52 anneal inh)
COCC(=O)Nc1ccc2c(c1)C(=O)N(C)[C@@H]1CC[C@H](CC(=O)OC)O[C@H]1CO2	none (no result: MLL AF4-AF9 inh, ERAP1 inh, S100A4 inh HTS, RAD52 anneal inh)
Cn1c(N=Nc2ccc(N3CCOCC3)cc2)[n+](C)c2ccccc21	MLL AF4-AF9 inh 58, RAD52 anneal inh 103 | RAD52 DNA ctr 11µM
O=C1Nc2cc(C(=O)NCCCN3CCCC3)ccc2S/C1=C\c1ccccc1	RAD52 anneal inh 84 | RAD52 DNA ctr inactive
CN1CCN(c2ccc(CNC[C@H]3O[C@@H](n4cnc5c(=O)[nH]c(N)nc54)[C@H](O)[C@@H]3O)c(F)c2)CC1	RAD52 anneal inh 82 | RAD52 DNA ctr inactive
CC(=O)Nc1cc(-c2ccc(N3CCN(C)CC3)cc2)cn2c(-c3ccc(S(C)(=O)=O)cc3)cnc12	RAD52 anneal inh 73 (no result: GSIS activator) | RAD52 DNA ctr inactive
C[C@@H]1CN([C@@H](C)CO)C(=O)c2cccc(NS(C)(=O)=O)c2O[C@H]1CN(C)C	none
CC(Sc1nnc(NC(=O)c2cc3ccccc3oc2=O)s1)c1ccccc1 (stereo not given)	RAD52 anneal inh 53 (no result: ERAP1 inh) | RAD52 DNA ctr inactive
COc1cc2c(cc1O)CC[n+]1cc3c(OC)c(OC)ccc3cc1-2	RAD52 anneal inh 81 | RAD52 DNA ctr inactive
CCN1CCN(CCCNC(=O)C2CCN(c3nnc(-n4c(C)ccc4C)s3)CC2)CC1	RAD52 anneal inh 73 (no result: ERAP1 inh) | RAD52 DNA ctr inactive
Nc1ccc(N2CCN(c3ccc(F)cc3)CC2)cc1	none
C#CCOCCOCCOCCNc1nc(N2CCN(C(=O)[C@H](CO)n3cc([C@@H](N)C(C)C)nn3)CC2)nc(N2CCN(C(=O)[C@H](CCCCN)n3cc([C@@H](N)[C@H](C)CC)nn3)CC2)n1	MLL AF4-AF9 inh 42, RAD52 anneal inh 61 (no result: GSIS activator) | RAD52 DNA ctr inactive
Cc1ccc(S(=O)(=O)Nc2cccc3c2O[C@H](CN(C)C(=O)NC2CCCCC2)[C@@H](C)CN([C@@H](C)CO)C3=O)cc1	none
COc1cccc(-c2cc(NC=O)c3ncc(-c4cccc(C(=O)NCCN(C)C)c4)n3c2)c1	MLL AF4-AF9 inh inconclusive, RAD52 anneal inh 94 | RAD52 DNA ctr inactive
C[C@@H]1CN([C@H](C)CO)C(=O)c2cc(C#CCN(C)C)cnc2O[C@@H]1CN(C)C(=O)c1ccc2c(c1)OCO2	none
CC1(C)Nc2cccc3cccc(c23)N1	RAD52 anneal inh 65.4 | RAD52 DNA ctr inactive
Cc1ccc(S(=O)(=O)Nc2ccc3c(c2)C(=O)N([C@H](C)CO)C[C@@H](C)[C@@H](CN(C)C(=O)NC(C)C)OCCCC[C@@H](C)O3)cc1	S100A4 inh HTS 107
CC(=O)N1c2ccc(S(=O)(=O)N3CCC(C(=O)Nc4ccccn4)CC3)cc2CC1C (stereo not given)	none
C[C@H](CO)N1C[C@H](C)[C@@H](CN(C)Cc2ccc(-c3ccccc3)cc2)Oc2c(NC(=O)CCC(F)(F)F)cccc2C1=O	none (no result: MLL AF4-AF9 inh, ERAP1 inh, S100A4 inh HTS, RAD52 anneal inh)
CC(C)NC(=O)Nc1ccc2c(c1)CC(=O)N([C@@H](C)CO)C[C@@H](C)[C@H](CN(C)C(=O)Nc1ccccc1)O2	none
O=C1c2cccc3cccc(c23)C(=O)N1CCN1CCN(CC(O)COc2ccccc2)CC1 (stereo not given)	none (no result: MLL AF4-AF9 inh, ERAP1 inh, S100A4 inh HTS, RAD52 anneal inh)
CC1CCCCN1CC(=O)Nc1ccc(N2CCCCCC2)cc1 (stereo not given)	MLL AF4-AF9 inh 49, RAD52 anneal inh 93 | RAD52 DNA ctr inactive
C[C@H](CO)N1C[C@H](C)[C@@H](CN(C)S(=O)(=O)c2cccs2)Oc2c(NS(=O)(=O)c3cccs3)cccc2C1=O	none (no result: MLL AF4-AF9 inh, ERAP1 inh, S100A4 inh HTS, RAD52 anneal inh)
COc1ccc(-c2[nH]ncc2CN2CCCCCCC2)c(OC)c1	RAD52 anneal inh 76 | RAD52 DNA ctr inactive
Cc1noc(C)c1S(=O)(=O)Nc1ccc2c(c1)C(=O)N([C@H](C)CO)C[C@H](C)[C@@H](CN(C)S(=O)(=O)c1cccs1)O2	none
COc1ccc(Nc2nc(NCC3CCCO3)c3ccccc3n2)c(OC)c1 (stereo not given)	RAD52 anneal inh 54 | RAD52 DNA ctr inactive
NC1(N2SC(S)=C3CCCC=C32)CCCCC1	RAD52 anneal inh 86 | RAD52 DNA ctr inactive
COc1cccc2[nH]c3c(N4CCCCC4)ncnc3c12	none (no result: MLL AF4-AF9 inh, ERAP1 inh, S100A4 inh HTS, RAD52 anneal inh)
O=C(C1CC1)N1C[C@@H]2[C@H](c3ccccc31)[C@@H](CO)N2C(=O)c1ccccc1F	none (no result: MLL AF4-AF9 inh, ERAP1 inh, S100A4 inh HTS, RAD52 anneal inh)
Cc1cc(Cl)ccc1C(=O)C1CCCN(C(=O)c2n[nH]c3c2CCCC3)C1 (stereo not given)	none
C[C@H]1CN([C@@H](C)CO)C(=O)c2cc(NS(=O)(=O)c3cn(C)cn3)ccc2O[C@H]1CN(C)Cc1ccccc1	none
CN(C)C(=O)C[C@H]1CC[C@H]2[C@@H](COc3ccc(NC(=O)c4cnccn4)cc3C(=O)N2C)O1	none
c1cc(OCCCN2CCCCC2)ccc1CN1CCCCC1	none | RAD52 DNA ctr inactive
CN(C)CCCNc1nc2cc(-c3ccc(F)cc3)sc2c(=O)n1C	RAD52 anneal inh 71 | RAD52 DNA ctr inactive
CN(C)CCCn1c(=S)[nH]c2sc3c(c2c1=O)CCCC3	RAD52 anneal inh 97 | RAD52 DNA ctr inactive
COc1ccc2c3c([nH]c2c1)[C@H](CO)NCC31CN(C(=O)Nc2ccc3c(c2)OCO3)C1	none
Cn1c(-c2csc(-c3cccc(C(F)(F)F)c3)n2)n[nH]c1=S	RAD52 anneal inh 96 | RAD52 DNA ctr inactive
CC(C)CC#Cc1ccc2c(c1)O[C@H](CN(C)C(=O)c1cnccn1)[C@@H](C)CN([C@H](C)CO)S2(=O)=O	none
CCCCc1[nH]c(=O)c(C#N)c2c1CSC(C)(C)C2	none (no result: MLL AF4-AF9 inh, ERAP1 inh, S100A4 inh HTS, RAD52 anneal inh)
Cn1c(=O)n(CCc2ccccc2)c2ccccc21	none
O=C(O)C[C@@H]1CC[C@H](NC(=O)c2ccccc2F)[C@@H](CO)O1	none
O=C(C[C@H]1CC[C@H]2[C@@H](COC[C@H](O)CN2C(=O)c2cnccn2)O1)NCc1ccccc1	none
CCCS(=O)(=O)Nc1ccc(Nc2c3ccccc3nc3ccccc23)c(OC)c1	RAD52 anneal inh 64 | RAD52 DNA ctr inconclusive
CC(C)NC(=O)N(C)C[C@@H]1Oc2cc(-c3ccncc3)ccc2S(=O)(=O)N([C@@H](C)CO)C[C@@H]1C	none
